Values after ≈ are worked out from the molar mass of the structure shown. Active and inactive are the calls of the source. No cut-off for these calls is given here.
What was measured:
[1] = AUC (0 to infinity) in Sprague-Dawley rat at 3 mg/kg, po by HPLC-MS method; assay type: ADME, organism-based; parameters: dose 3 mg/kg, route oral, time infinity; details: plasma
Outline: (§1)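 Male rats (330−380 g, 9−10 weeks old), jugular vein cannulated 1 day before dosing, fasted; 3 mg/kg iv or oral in DMA/PEG400 (30/70, v/v), n = 3. Blood (150 μL) drawn at 0, 2, 5 (iv only), 15, 30 min and 1, 2, 4, 6, 8, 12, 24 h, kept on ice; plasma analysed by HPLC-MS; noncompartmental analysis.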

[2] = test system: Murine hepatitis virus; assay: Antiviral activity against Murine hepatitis virus JHM infected in mouse DBT cells assessed as reduction in N-protein expression at 0.05 to 0.5 uM pre-treated 1 hr before virus infection and measured 24 hrs post infection by immunofluorescent assay; assay type: functional, organism-based
Outline: (§2)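 DBT cells (2.8 × 10⁵/well) seeded the day before infection in DMEM with 2% FBS. Compound added 1 h before MHV-JHM at MOI 0.005 (virus grown in BNL CL.2 cells). Cytopathic effect viewed by phase contrast and N protein by immunofluorescence at 24 hpi.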

[3] = Solubility in DMSO; assay type: physicochemical
Outline: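 Compound dissolved in DMSO with sonication; maximal volume before precipitation measured and used to calculate saturation solubility.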

[4] = AUC (0 to infinity) in Sprague-Dawley rat at 3 mg/kg, iv by HPLC-MS method; assay type: ADME, organism-based; parameters: time infinity, dose 3 mg/kg, route intravenous; details: plasma; outline: as §1
[5] = test system: MCF7; assay: Down regulation of cyclin A2 expression in human MCF7 cells incubated for 24 hrs by Western blotting; assay type: functional, cell-based
[6] = test system: Murine hepatitis virus; assay: Antiviral activity against Murine hepatitis virus JHM infected in mouse DBT cells assessed as reduction in virus-induced cytopathic effect at 0.05 to 0.5 uM pre-treated 1 hr before virus infection and measured 24 hrs post infection by phase contrast microscopy; assay type: functional, organism-based; outline: as §2
[7] = Cmax in Sprague-Dawley rat at 3 mg/kg, po by HPLC-MS method; assay type: ADME, organism-based; parameters: dose 3 mg/kg, route oral; details: in vivo
Outline: (§3)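 Male rats (330−380 g, 9−10 weeks), jugular vein cannula implanted 1 day before, fasted. 3 mg/kg given iv or orally (n = 3) in DMA/PEG400 30/70 v/v. Blood (150 μL) drawn at 0, 2, 5 (iv only), 15, 30 min and 1, 2, 4, 6, 8, 12, 24 h; plasma analysed by HPLC-MS; noncompartmental analysis.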

[8] = test system: NCI-H460; assay: Growth inhibition of human NCI-H460 cells; assay type: functional
Outline: (§4)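 Cells seeded per well: NUGC-3 4500, HONE-1 6000, MCF-7 6500, NCI-H460 2500, HepG2 10000, A549 5000; A549 grown in RPMI 1640 with 2 g/L NaHCO₃, 2 mM L-glutamine and 10% FBS. GI₅₀ = concentration giving 50% growth inhibition, mean of at least three experiments each in duplicate. Paclitaxel served as positive control.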

[9] = Growth inhibition of human HONE1 cells; assay type: functional; outline: as §4
[10] = Apparent elimination half life in Sprague-Dawley rat at 3 mg/kg, iv by HPLC-MS method; assay type: ADME, organism-based; parameters: dose 3 mg/kg, route intravenous; details: in vivo, read-out: betat1/2(app) (converted); outline: as §3
[11] = test system: RAW264.7; assay: Antiinflammatory activity in mouse RAW264.7 cells assessed as inhibition of LPS-induced nitric oxide production incubated for 18 hrs by nitrate/nitrite assay; assay type: functional, cell-based; details: RAW264.7, 18 h
Outline: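 RAW264.7 seeded 65000 cells/well, cultured 24 h, then medium replaced with complete medium containing IFNγ (20 ng/mL)/LPS (5 μg/mL) plus compound at various concentrations for 18 h; nitric oxide measured by Nitrate/Nitrite kit. EC50 as mean of at least three experiments, each in duplicate.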

Question: For `CCN1Cc2c(c3ccc(OC)cc3c3cc(OC)c(OC)cc23)C(O)C1` (stereo unspecified), which AUC(0-inf) [1] is on record?
Answer: 646 ng·h/mL

Question: What about the Activity [2] of the same molecule?
Answer: Active

Question: And the solubility [3]?
Answer: 60.5 mM (≈ 22.2 mg/mL)

Question: And the AUC(0-inf) [4]?
Answer: 999 ng·h/mL

Question: And the Activity [5]?
Answer: Active

Question: What about the Activity [6] of the same molecule?
Answer: Active

Question: And the Cmax [7]?
Answer: 72.4 ng/mL

Question: What about the GI50 [8] of the same molecule?
Answer: 20 nM

Question: And the GI50 [9]?
Answer: 60 nM

Question: And the half-life [10]?
Answer: 48 min

Question: And the EC50 [11]?
Answer: 70 nM

Source: ChEMBL document CHEMBL2177013, “Synthesis and biological evaluation of tylophorine-derived dibenzoquinolines as orally active agents: exploration of the role of tylophorine e ring on biological activity” (J Med Chem, 2012)
